In ChEMBL document CHEMBL1153764, “A facile one-pot green synthesis and antibacterial activity of 2-amino-4H-pyrans and 2-amino-5-oxo-5,6,7,8-tetrahydro-4H-chromenes” (2009):
Converted amounts (≈) assume the structure as drawn.

Tests used:
Assay type in all cases: functional
[1] = system: Staphylococcus aureus; assay: Antibacterial activity against Staphylococcus aureus MTCC 1144 at 64 ug/ml after 16 hrs by disc diffusion method; settings: MTCC 1144, 16 h, read-out: IZ
How it was run: (§1)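 Disc diffusion zone-of-inhibition assay. The bacterial isolate was spread evenly over the surface of an agar plate. A filter disc loaded with a known amount of compound was placed on the surface, and the compound diffused into the surrounding agar. Plates were incubated 16 h until a bacterial lawn formed, and the zone of inhibition around the disc was then assessed.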

[2] = system: Escherichia coli; assay: Antibacterial activity against Escherichia coli MTCC 41 after 12 to 16 hrs
How it was run: (§2)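 Tube broth dilution MIC. Tubes were inoculated with the bacterial strain and incubated 12–16 h. Growth was scored visually: a turbid tube means growth, a clear tube means no growth. MIC is the lowest concentration with no growth.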

[3] = system: Pseudomonas putida; assay: Antibacterial activity against Pseudomonas putida MTCC 1072 at 64 ug/ml after 16 hrs by disc diffusion method; settings: MTCC 1072, 16 h, read-out: IZ; how it was run: as §1
[4] = system: Escherichia coli; assay: Antibacterial activity against Escherichia coli MTCC 41 at 64 ug/ml after 16 hrs by disc diffusion method; settings: MTCC 41, 16 h, read-out: IZ; how it was run: as §1
[5] = system: Pseudomonas putida; assay: Antibacterial activity against Pseudomonas putida MTCC 1072 after 12 to 16 hrs; how it was run: as §2
[6] = system: Staphylococcus aureus; assay: Antibacterial activity against Staphylococcus aureus MTCC 1144 after 12 to 16 hrs; how it was run: as §2
[7] = system: Escherichia coli; assay: Antibacterial activity against Escherichia coli MTCC 41 at 128 ug/ml after 16 hrs by disc diffusion method; settings: MTCC 41, 16 h, read-out: IZ; how it was run: as §1
[8] = system: Staphylococcus aureus; assay: Antibacterial activity against Staphylococcus aureus MTCC 1144 at 128 ug/ml after 16 hrs by disc diffusion method; settings: MTCC 1144, 16 h, read-out: IZ; how it was run: as §1
[9] = system: Pseudomonas putida; assay: Antibacterial activity against Pseudomonas putida MTCC 1072 at 128 ug/ml after 16 hrs by disc diffusion method; settings: MTCC 1072, 16 h, read-out: IZ; how it was run: as §1

MIC [2]	MIC [5]	MIC [6]	Compound	zone of inhibition at 64 µg/mL [1]	zone of inhibition at 64 µg/mL [3]	zone of inhibition at 64 µg/mL [4]	zone of inhibition at 128 µg/mL [7]	zone of inhibition at 128 µg/mL [8]	zone of inhibition at 128 µg/mL [9]
> 128 µg/mL	> 128 µg/mL	> 128 µg/mL	CCOC(=O)C1=C(C)OC(N)=C(C#N)C1c1ccc([N+](=O)[O-])cc1 (stereo not drawn)	< 1 mm	< 1 mm	< 1 mm	< 1 mm	< 1 mm	< 1 mm
128 µg/mL (≈ 389 µM)	128 µg/mL (≈ 389 µM)	128 µg/mL (≈ 389 µM)	CC1(C)CC(=O)C2=C(C1)OC(N)=C(C#N)C2c1ccc(Cl)cc1 (stereo not drawn)	> 2 mm	> 2 mm	> 2 mm	> 3 mm	> 3 mm	> 3 mm
> 128 µg/mL	128 µg/mL (≈ 415 µM)	> 128 µg/mL	Cc1ccc(C2C(C#N)=C(N)OC3=C2C(=O)CC(C)(C)C3)cc1 (stereo not drawn)	> 2 mm	> 2 mm	> 2 mm	> 2 mm	> 2 mm	> 3 mm
128 µg/mL (≈ 412 µM)	64 µg/mL (≈ 206 µM)	> 128 µg/mL	CC1(C)CC(=O)C2=C(C1)OC(N)=C(C#N)C2c1cccc(O)c1 (stereo not drawn)	> 2 mm	> 3 mm	> 2 mm	> 3 mm	> 2 mm	> 3 mm
> 128 µg/mL	> 128 µg/mL	> 128 µg/mL	CC1(C)CC(=O)C2=C(C1)OC(N)=C(C#N)C2c1ccccc1 (stereo not drawn)	< 1 mm	> 2 mm	< 1 mm	> 2 mm	< 1 mm	> 2 mm
64 µg/mL (≈ 197 µM)	128 µg/mL (≈ 395 µM)	> 128 µg/mL	COc1ccc(C2C(C#N)=C(N)OC3=C2C(=O)CC(C)(C)C3)cc1 (stereo not drawn)	> 2 mm	> 2 mm	> 3 mm	> 3 mm	> 2 mm	> 3 mm
128 µg/mL (≈ 377 µM)	128 µg/mL (≈ 377 µM)	128 µg/mL (≈ 377 µM)	CC1(C)CC(=O)C2=C(C1)OC(N)=C(C#N)C2c1cccc([N+](=O)[O-])c1 (stereo not drawn)	> 2 mm	< 1 mm	< 1 mm	> 3 mm	> 3 mm	> 3 mm
64 µg/mL (≈ 189 µM)	128 µg/mL (≈ 377 µM)	64 µg/mL (≈ 189 µM)	CC1(C)CC(=O)C2=C(C1)OC(N)=C(C#N)C2c1ccc([N+](=O)[O-])cc1 (stereo not drawn)	> 3 mm	< 1 mm	> 3 mm	> 3 mm	> 3 mm	> 3 mm
> 128 µg/mL	> 128 µg/mL	> 128 µg/mL	CCOC(=O)C1=C(C)OC(N)=C(C#N)C1c1cccc([N+](=O)[O-])c1 (stereo not drawn)	< 1 mm	< 1 mm	< 1 mm	< 1 mm	< 1 mm	< 1 mm
64 µg/mL (≈ 225 µM)	128 µg/mL (≈ 450 µM)	128 µg/mL (≈ 450 µM)	CCOC(=O)C1=C(C)OC(N)=C(C#N)C1c1ccccc1 (stereo not drawn)	< 1 mm	< 1 mm	> 3 mm	> 3 mm	> 3 mm	> 3 mm
128 µg/mL (≈ 402 µM)	128 µg/mL (≈ 402 µM)	128 µg/mL (≈ 402 µM)	CCOC(=O)C1=C(C)OC(N)=C(C#N)C1c1cccc(Cl)c1 (stereo not drawn)	< 1 mm	< 1 mm	< 1 mm	> 3 mm	> 3 mm	> 3 mm
> 128 µg/mL	> 128 µg/mL	> 128 µg/mL	CCOC(=O)C1=C(C)OC(N)=C(C#N)C1c1ccc(Cl)cc1 (stereo not drawn)	< 1 mm	< 1 mm	< 1 mm	< 1 mm	< 1 mm	< 1 mm
> 128 µg/mL	> 128 µg/mL	> 128 µg/mL	CCOC(=O)C1=C(C)OC(N)=C(C#N)C1c1ccc(C)cc1 (stereo not drawn)	< 1 mm	< 1 mm	< 1 mm	< 1 mm	< 1 mm	< 1 mm
> 128 µg/mL	128 µg/mL (≈ 426 µM)	> 128 µg/mL	CCOC(=O)C1=C(C)OC(N)=C(C#N)C1c1cccc(O)c1 (stereo not drawn)	< 1 mm	< 1 mm	< 1 mm	< 1 mm	< 1 mm	> 3 mm
128 µg/mL (≈ 407 µM)	128 µg/mL (≈ 407 µM)	128 µg/mL (≈ 407 µM)	CCOC(=O)C1=C(C)OC(N)=C(C#N)C1c1ccc(OC)cc1 (stereo not drawn)	< 1 mm	< 1 mm	< 1 mm	> 3 mm	> 3 mm	> 3 mm

Compound	MIC [2]	MIC [5]	MIC [6]	zone of inhibition at 64 µg/mL [1]	zone of inhibition at 64 µg/mL [3]	zone of inhibition at 64 µg/mL [4]	zone of inhibition at 128 µg/mL [7]	zone of inhibition at 128 µg/mL [8]	zone of inhibition at 128 µg/mL [9]
CC1(C)S[C@@H]2[C@H](NC(=O)[C@H](N)c3ccccc3)C(=O)N2[C@H]1C(=O)O [AMPICILLIN]	16 µg/mL (≈ 45.8 µM)	> 256 µg/mL		> 5 mm	0 mm	> 5 mm	> 5 mm	> 5 mm	0 mm
